Laboratory results: ChEMBL document CHEMBL3396970, “Synthesis and biological evaluation of novel 2,3-disubstituted quinoxaline derivatives as antileishmanial and antitrypanosomal agents” (Eur J Med Chem, 2015)

How the values were obtained:
[1] = system: Trypanosoma cruzi; experiment: Antitrypanosomal activity against epimastigote stage of Trypanosoma cruzi Y after 96 hrs by hemocytometry; assay type: functional, organism-based
In short: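 Log-phase parasites (promastigotes 3-day, Warren's medium + 10% FBS, 25°C; epimastigotes 4-day, LIT + 10% FBS, 28°C) seeded at 1 × 10^6 cells/mL with compound (0.1-100 µM; DMSO ≤1%). Promastigotes read at 72 h, epimastigotes at 96 h, by hemocytometer counting. IC50 by nonlinear regression.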

[2] = system: Leishmania amazonensis; experiment: Antileishmanial activity against promastigote stage of Leishmania amazonensis WHOM/BR/75/JOSEFA after 72 hrs by hemocytometry; assay type: functional, organism-based
[3] = system: Trypanosoma cruzi; experiment: Antitrypanosomal activity against trypomastigote stage of Trypanosoma cruzi Y infected in monkey LLC-MK2 cells after 96 hrs by Pizzi-Brener method; assay type: functional, organism-based
[4] = Selectivity ratio of CC50 for mouse J774A1 cells to IC50 for promastigote stage of Leishmania amazonensis WHOM/BR/75/JOSEFA; assay type: ADME, cell-based, J774.A1; conditions: read-out: Ratio CC50/IC50
[5] = Selectivity ratio of CC50 for monkey LLC-MK2 cells to IC50 for epimastigote stage of epimastigote stage of Trypanosoma cruzi Y; assay type: ADME, cell-based; conditions: read-out: Ratio CC50/IC50
[6] = Selectivity ratio of CC50 to IC50 for promastigote stage of Leishmania amazonensis WHOM/BR/75/JOSEFA; design: reference not given here
[7] = Selectivity ratio of CC50 for monkey LLC-MK2 cells to IC50 for epimastigote stage of epimastigote stage of Trypanosoma cruzi Y

Row | Structure (SMILES) | IC50 [1] | IC50 [2] | EC50 [3] | selectivity ratio [4] | selectivity ratio [5] | selectivity ratio [6] | selectivity ratio [7]
1 | Cc1ccc(-c2nc3ccccc3nc2-c2ccccc2)cc1 | 35.7 µM | 8.9 µM |  |  |  |  | 
2 | COc1ccc(-c2nc3ccccc3nc2-c2ccccc2)cc1 | 21.5 µM | 12.8 µM |  |  |  |  | 
3 | c1ccc(-c2nc3ccccc3nc2-c2ccccc2)cc1 | > 100 µM | 21.1 µM |  |  |  |  | 
4 | CSC(=C[N+](=O)[O-])SC | 10.8 µM | 29.6 µM | > 50 µM | 6 | 18.3 | 6 | 18.3
5 | COc1cccc(N/C(=C\[N+](=O)[O-])SC)c1 | 32 µM | 27.9 µM |  |  |  |  | 
6 | CS/C(=C/[N+](=O)[O-])Nc1ccccc1 | 11.4 µM | 24.1 µM |  |  |  |  | 
7 | COc1ccc(N/C(=C\[N+](=O)[O-])SC)cc1 | 39 µM | 28.7 µM |  |  |  |  | 
8 | CS/C(=C/[N+](=O)[O-])Nc1ccc2c(c1)OCCO2 | 61.9 µM | 42.3 µM |  |  |  |  | 
9 | CS/C(=C/[N+](=O)[O-])Nc1ccc(O)cc1 | 67.3 µM | 41.5 µM |  |  |  |  | 
10 | CS/C(=C/[N+](=O)[O-])Nc1ccc(Br)cc1 | 20.4 µM | 33 µM |  |  |  |  | 
11 | CS/C(=C/[N+](=O)[O-])NC1CCCCC1 | 70.1 µM | 21.9 µM |  |  |  |  | 
12 | CS/C(=C/[N+](=O)[O-])Nc1ccc(F)cc1 | 19.7 µM | 19.7 µM |  |  |  |  | 
13 | CS/C(=C/[N+](=O)[O-])NCCCCO | > 100 µM | 73.6 µM | > 50 µM | 11.1 |  | 11.1 | 
14 | CS/C(=C/[N+](=O)[O-])NCCCO | 90.1 µM | > 100 µM | > 50 µM |  | 9.6 |  | 9.6
15 | CS/C(=C/[N+](=O)[O-])Nc1ccc(Cl)cc1 | 25.8 µM | 21.3 µM | > 50 µM | 6.9 | 7.3 | 6.9 | 7.3
16 | COc1ccc2nc(Cl)c(SC)nc2c1 | 38.7 µM | 93.6 µM | > 50 µM | 9.8 | 19.3 | 9.8 | 19.3
17 | CSc1nc2ccccc2nc1Cl | 52.9 µM | 74.1 µM | > 50 µM | 13.5 | 8.1 | 13.5 | 8.1
18 | COc1ccc2nc(SC)c(Cl)nc2c1 | > 100 µM | > 100 µM | > 50 µM |  |  |  | 
19 | CSc1nc2ccc(Br)cc2nc1Cl | 47.8 µM | 57.9 µM | > 50 µM | 7.4 | 9.2 | 7.4 | 9.2
20 | CSc1nc2ccc(Cl)cc2nc1Cl | 39.4 µM | 45.3 µM | > 50 µM | 22.1 | 16.1 | 22.1 | 16.1
21 | COc1ccc2nc(-c3ccccc3)c(SC)nc2c1 | > 100 µM | > 100 µM |  |  |  |  | 

Row | Structure (SMILES) | IC50 [1] | IC50 [2] | EC50 [3] | selectivity ratio [4] | selectivity ratio [5] | selectivity ratio [6] | selectivity ratio [7]
22 | CSc1nc2ccccc2nc1-c1ccccc1 | > 100 µM | > 100 µM |  |  |  |  | 
23 | COc1ccc(-c2nc3cc(OC)ccc3nc2-c2ccccc2)cc1 | > 100 µM | 40.5 µM |  |  |  |  | 
24 | Cc1ccc(-c2nc3cc(Cl)ccc3nc2-c2ccccc2)cc1 | 36 µM | 24.3 µM |  |  |  |  | 
25 | c1ccc(-c2nc3ccccc3nc2-c2ccc(OCCN3CCOCC3)cc2)cc1 | 40.3 µM | 6.2 µM | > 50 µM | 8.7 | 4.6 | 8.7 | 4.6
26 | COc1ccc(-c2nc3ccc(Cl)cc3nc2-c2ccccc2)cc1 | 43.8 µM | 31.5 µM | > 50 µM | 9.5 | 6.5 | 9.5 | 6.5
27 | Clc1ccc2nc(-c3ccccc3)c(-c3ccccc3)nc2c1 | 42.7 µM | 28.1 µM | > 50 µM | 6.6 | 6.1 | 6.6 | 6.1
28 | Clc1cc2nc(-c3ccccc3)c(-c3ccccc3)nc2cc1Cl | 54 µM | 5.3 µM | > 50 µM | 38.5 | 8.7 | 38.5 | 8.7
29 | Cc1ccc(-c2nc3cc(Cl)c(Cl)cc3nc2-c2ccccc2)cc1 | 83.4 µM | 22.2 µM | > 50 µM | 3.2 | 1.3 | 3.2 | 1.3
30 | Oc1ccc(-c2nc3ccccc3nc2-c2ccc(OCCN3CCCCC3)cc2)cc1 | 39.2 µM | 5.7 µM | > 50 µM | 8.2 | 1 | 8.2 | 1
31 | COc1ccc2nc(N(C)C)c(SC)nc2c1 | 83.6 µM | 42.8 µM | > 50 µM | 5.9 | 6.2 | 5.9 | 6.2
32 | CCCCNc1nc2ccc(OC)cc2nc1SC | 86.7 µM | 35.2 µM | > 50 µM | 2.1 | 3.1 | 2.1 | 3.1
33 | COc1ccc2nc(NCCO)c(SC)nc2c1 | > 100 µM | 82.9 µM | > 50 µM | 5 |  | 5 | 
34 | CCCCNc1nc2ccccc2nc1SC | 93.1 µM | 75.9 µM | > 50 µM | 1.9 | 1.2 | 1.9 | 1.2
35 | CSc1nc2ccccc2nc1NCCO | > 100 µM | 96.2 µM | > 50 µM | 2.9 |  | 2.9 | 
36 | COc1ccc2nc(SC)c(NCCO)nc2c1 | > 100 µM | > 100 µM | > 50 µM |  |  |  | 
37 | COc1ccc2nc(SC)c(NC3CCCCC3)nc2c1 | 41 µM | 21.5 µM | > 50 µM | 2.4 | 1.8 |  | 
38 | CSc1nc2ccc(Br)cc2nc1NCCO | > 100 µM | > 100 µM | > 50 µM |  |  |  | 
39 | CSc1nc2ccc(Cl)cc2nc1NC1CCCCC1 | 52.3 µM | > 100 µM | > 50 µM |  | 4.8 |  | 4.8
40 | CCCCNc1nc2cc(OC)ccc2nc1-c1ccccc1 | 66.8 µM | > 100 µM | > 50 µM |  | 12.5 |  | 12.5
41 | COc1ccc2nc(-c3ccccc3)c(NCCO)nc2c1 | > 100 µM | 72.8 µM | > 50 µM | 4.8 |  | 4.8 | 
